In ChEMBL document CHEMBL4011645, “New Inhibitor Targeting Signal Transducer and Activator of Transcription 5 (STAT5) Signaling in Myeloid Leukemias” (J Med Chem, 2017):
Activity calls are given as the source filed them. The calls are words filed in the database; no cut-off is given here.

How the values were obtained:
[1] = system: K562; experiment: Antiproliferative activity against human K562 cells at 10 uM after 72 hrs by MTT assay; type: functional, cell-based
In short: (§1)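 Screen at a single 10 μM, DMSO as vehicle control, growth followed at 24, 48 and 72 h. Readouts: MTT (0.2×10^5 cells/well in X-Vivo, 4 h MTT, SDS/HCl lysis, OD 570 nm) and trypan blue exclusion counts of living cells. n = 3 in triplicates, mean ± SEM.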

[2] = system: K562; experiment: Antiproliferative activity against human K562 cells at 10 uM after 72 hrs by trypan blue assay; type: functional, cell-based; in short: as §1
[3] = system: KU812 cell line; experiment: Antiproliferative activity against human KU812 cells at 10 uM after 72 hrs by trypan blue assay; type: functional, cell-based; in short: as §1
[4] = system: KU812 cell line; experiment: Antiproliferative activity against human KU812 cells at 10 uM up to 72 hrs by MTT assay; type: functional, cell-based; in short: as §1
[5] = system: KU812 cell line; experiment: Antiproliferative activity against human KU812 cells at 10 uM after 24 hrs by trypan blue assay; type: functional, cell-based; in short: as §1
[6] = system: K562; experiment: Antiproliferative activity against human K562 cells at 10 uM after 48 hrs by MTT assay; type: functional, cell-based; in short: as §1
[7] = system: KU812 cell line; experiment: Antiproliferative activity against human KU812 cells at 10 uM after 24 hrs by MTT assay; type: functional, cell-based; in short: as §1
[8] = system: KU812 cell line; experiment: Antiproliferative activity against human KU812 cells at 10 uM after 48 hrs by trypan blue assay; type: functional, cell-based; in short: as §1
[9] = system: K562; experiment: Antiproliferative activity against human K562 cells at 10 uM after 48 hrs by trypan blue assay; type: functional, cell-based; in short: as §1
[10] = system: KU812 cell line; experiment: Antiproliferative activity against human KU812 cells at 10 uM after 48 hrs by MTT assay; type: functional, cell-based; in short: as §1
[11] = system: KU812 cell line; experiment: Antiproliferative activity against human KU812 cells after 48 hrs by MTT assay; type: functional, cell-based; settings: KU812, 48 h
In short: (§2)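 K562 or KU812 cells (RPMI/10% FBS, 37 °C, 5% CO2) exposed to 100 nM–50 μM for 48 h. 0.2×10^5 cells per well in phenol-red-free X-Vivo, MTT 4 h, lysis overnight in 10% SDS/0.003% HCl, absorbance at 570 nm. EC50 fitted; n = 3 in triplicates, mean ± SEM.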

[12] = system: K562; experiment: Antiproliferative activity against human K562 cells after 48 hrs by MTT assay; type: functional, cell-based; settings: K562, 48 h; in short: as §2
[13] = system: KU812 cell line; experiment: Induction of apoptosis in human KU812 cells at 10 uM after 48 hrs by FITC-Annexin V and 7-amino-actinomycin D staining-based flow cytometry method; type: functional, cell-based
In short: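 After 48 h culture with 10 μM or DMSO, 10^6 cells stained with FITC-Annexin V and 7-AAD for 15 min at 4 °C. Percentage of apoptotic cells measured by flow cytometry; n = 3 in triplicates, mean ± SEM.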

[14] = system: K562; experiment: Antiproliferative activity against human K562 cells at 10 uM after 24 hrs by MTT assay; type: functional, cell-based; in short: as §1
[15] = system: K562; experiment: Antiproliferative activity against human K562 cells at 10 uM after 24 hrs by trypan blue assay; type: functional, cell-based; in short: as §1
[16] = biological target: T1, Signal transducer and activator of transcription 5A (Homo sapiens) (UniProt P42229); experiment: Inhibition of STAT5 phosphorylation in human KU812 cells at 10 uM after 72 hrs by Western blot method; type: cell-based
T1 sequence (whole entry): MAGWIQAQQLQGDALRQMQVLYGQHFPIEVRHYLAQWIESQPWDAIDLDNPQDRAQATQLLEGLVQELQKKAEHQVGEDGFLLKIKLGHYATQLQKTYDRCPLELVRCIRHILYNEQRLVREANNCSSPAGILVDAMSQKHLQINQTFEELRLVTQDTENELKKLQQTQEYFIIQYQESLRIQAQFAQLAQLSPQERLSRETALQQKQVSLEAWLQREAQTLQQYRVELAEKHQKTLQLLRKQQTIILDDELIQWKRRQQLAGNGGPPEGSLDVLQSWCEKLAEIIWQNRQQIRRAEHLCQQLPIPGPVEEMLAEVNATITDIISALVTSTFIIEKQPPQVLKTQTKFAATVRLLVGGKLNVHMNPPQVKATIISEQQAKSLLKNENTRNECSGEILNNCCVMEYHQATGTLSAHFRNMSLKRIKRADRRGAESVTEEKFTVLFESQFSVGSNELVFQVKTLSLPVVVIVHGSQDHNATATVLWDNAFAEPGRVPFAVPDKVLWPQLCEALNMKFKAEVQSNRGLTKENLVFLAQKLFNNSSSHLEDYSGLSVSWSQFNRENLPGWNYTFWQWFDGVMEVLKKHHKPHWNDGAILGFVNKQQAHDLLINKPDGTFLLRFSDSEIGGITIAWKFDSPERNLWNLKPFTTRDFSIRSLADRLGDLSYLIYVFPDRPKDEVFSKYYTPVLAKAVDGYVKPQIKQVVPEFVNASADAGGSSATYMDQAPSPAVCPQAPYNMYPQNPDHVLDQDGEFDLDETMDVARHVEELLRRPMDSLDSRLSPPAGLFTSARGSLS
In short: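 Western blot of KU812 cells 72 h after exposure to 10 µM. Lysates in 2x Laemmli buffer were run on SDS-PAGE and transferred to nitrocellulose. Blots were probed with P-Y694/699-STAT5 and STAT5 antibodies and detected by ECL.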

Row | EC50 [12] | SMILES | Activity [1] | Activity [2] | Activity [3] | Activity [4] | EC50 [11] | other results
1 | – | CC1(C)CCN(CCOc2ccc3[nH]ccc3c2)c2ccc(-c3cccc([N+](=O)[O-])c3)cc21 | inactive | inactive | inactive | inactive | – | –
2 | – | CC1(C)CCN(CCOc2ccc3[nH]ccc3c2)c2ccc(C(=O)C3CCCCC3)cc21 | inactive | inactive | – | – | – | Activity [5]: Active; Activity [6]: Active; Activity [7]: Active; Activity [8]: inactive; Activity [9]: Active; Activity [10]: inactive
3 | – | Cn1ccc2cc(OCCN3CCC(C)(C)c4ccccc43)ccc21 | inactive | inactive | inactive | inactive | – | –
4 | 22.7 µM | CC1(C)CCN(CCOc2ccc3[nH]ccc3c2)c2ccc(-c3ccncc3)cc21 | – | Active | Active | – | 9.38 µM | Activity [13]: Active
5 | – | CCOC(=O)Cn1ccc2cc(OCCN3CCC(C)(C)c4ccccc43)ccc21 | inactive | inactive | inactive | inactive | – | –
6 | 78.1 µM | CC1(C)CCN(CCOc2ccc3[nH]ccc3c2)c2ccccc21 | – | – | – | – | 14.6 µM | Activity [5]: Active; Activity [14]: Active; Activity [7]: Active; Activity [15]: Active
7 | 15.6 µM | CC1(C)CCN(CCOc2ccc3[nH]ccc3c2)c2ccc(Br)cc21 | – | – | – | – | 7.59 µM | –
8 | 13 µM | CC1(C)CCN(CCOc2ccc3[nH]ccc3c2)c2ccc(-c3ccc(Cl)nc3)cc21 | – | – | Active | – | 5.41 µM | Activity [13]: Active
9 | – | CC1(C)CCN(CCOc2ccc3c(ccn3CC(=O)O)c2)c2ccccc21 | – | – | – | – | – | Activity [6]: inactive; Activity [8]: inactive; Activity [9]: inactive; Activity [10]: inactive
10 | – | CC1(C)CCN(CCOc2ccc3c(ccn3CC(=O)O)c2)c2ccc(C(=O)C3CCCCC3)cc21 | – | – | – | – | 197 µM | inhibition [16]: Active
11 | – | CC1(C)CCN(CCOc2ccc3[nH]ccc3c2)c2ccc(-c3ccccn3)cc21 | inactive | inactive | inactive | inactive | – | –
